Results pooled from the literature.
Compare with care: the assays were run in different laboratories. Values after ≈ are worked out from the molar mass of the structure shown.

SMILES	tested on	test	test system	conditions	endpoint	value
O=c1oc2c(O)c(O)cc3c(=O)oc4c(O)c(O)cc1c4c23	Streptococcus gordonii	microbial killing, broth dilution	–	–	MBC	400 µg/mL (≈ 1320 µM)
C[C@H]1[C@H](NC(=O)/C(=N\OC(C)(C)C(=O)O)c2csc(N)n2)C(=O)N1S(=O)(=O)O	Acinetobacter baumannii	microbial growth, broth dilution	ATCC19606	–	MIC	16 µg/mL (≈ 36.7 µM)
Cc1cccc(N=C2C(=O)Nc3ccccc32)c1	B16	cell growth or viability, MTT	–	48 h	IC50	51.9 µM
CN(C)[C@@H]1C(O)=C(C(N)=O)C(=O)[C@@]2(O)C(O)=C3C(=O)c4c(O)cccc4[C@@](C)(O)[C@H]3C[C@@H]12	Acinetobacter baumannii	microbial growth, broth dilution	ATCCBAA1605	–	MIC	> 64 µg/mL
CCC(C(=O)N1C(=O)C(=Nc2ccc(Cl)cc2Br)c2ccccc21)c1ccccc1 (centres unmarked)	B16	cell growth or viability, MTT	–	48 h	IC50	27.1 µM
Cc1n[nH]c2ccc3nc(-c4ccc(C(=O)NCCN(C)C)cc4F)c4c(c3c12)CCCC4	G-361	cell growth or viability	–	72 h	GI50	1.58 µM
O=C1C(=Nc2ccc(Cl)cc2)c2ccccc2N1Cc1ccc([N+](=O)[O-])cc1	B16	cell growth or viability, MTT	–	48 h	IC50	0.58 µM
C[C@@H](O)[C@H]1C(=O)N2C(C(=O)O)=C(SCCN=CN)C[C@H]12	Acinetobacter baumannii	microbial growth, broth dilution	ATCC19606	–	MIC	1 µg/mL (≈ 3.34 µM)
Oc1cc(O)c2c(c1)O[C@H](c1cc(O)c(O)c(O)c1)[C@@H](O)C2	Streptococcus gordonii	microbial growth, disc diffusion	–	500 µg/disc	inhibition zone	11.6 mm
CCCCCCC#Cc1cncc(-c2nnc(SCc3ccc(Cl)cc3)n2CCCN)c1	Acinetobacter baumannii	microbial growth, broth dilution	ATCC17978	–	MIC	16 µg/mL (≈ 34.2 µM)
O=C1OC[C@H]2OC(O)[C@H](O)[C@@H](O)[C@@H]2OC(=O)c2cc(O)c(O)c(O)c2-c2c(O)c(O)c3oc(=O)c4c(c(O)c(O)c5oc(=O)c2c3c54)-c2c1cc(O)c(O)c2O (mixture of isomers)	Streptococcus gordonii	microbial growth, broth dilution	–	24 h	MIC	200 µg/mL
CC(C)c1cccc(C(C)C)c1N=C1C(=O)N(Cc2cccc(Cl)c2)c2ccccc21	B16	cell growth or viability, MTT	–	48 h	IC50	40.9 µM
CC[C@H]1OC(=O)[C@H](C)[C@@H](O[C@H]2C[C@@](C)(OC)[C@@H](O)[C@H](C)O2)[C@H](C)[C@@H](O[C@@H]2O[C@H](C)C[C@H](N(C)C)[C@H]2O)[C@](C)(O)C[C@@H](C)CN(C)[C@H](C)[C@@H](O)[C@]1(C)O	Acinetobacter baumannii	microbial growth, broth dilution	ATCC19606	–	MIC	1 µg/mL (≈ 1.34 µM)
O=C(O[C@@H]1O[C@@H]2COC(=O)c3cc(O)c(O)c(O)c3-c3c(cc(O)c(O)c3O)C(=O)O[C@H]([C@H]1O)[C@@H]2O)c1cc(O)c(O)c(O)c1	Streptococcus gordonii	microbial killing, broth dilution	–	–	MBC	800 µg/mL (≈ 1260 µM)
Cc1n[nH]c2ccc3nc(-c4ccc(C(=O)NCCN(C)C)cc4)c4c(c3c12)CCCCC4	G-361	cell growth or viability	–	72 h	GI50	> 10 µM
O=C1C(=Nc2ccc(Cl)cc2)c2ccccc2N1Cc1cccc(Cl)c1	B16	cell growth or viability, MTT	–	48 h	IC50	1.56 µM
O=C1O[C@H]2[C@@H]3OC(=O)c4cc(O)c(O)c(O)c4-c4c(O)c(O)c5oc(=O)c6c(c(O)c(O)c7oc(=O)c4c5c76)-c4c(cc(O)c(O)c4O)C(=O)OC[C@H]3OC(O)[C@@H]2OC(=O)c2cc(O)c(O)c(O)c2-c2c1cc(O)c(O)c2O (mixture of isomers)	Streptococcus gordonii	microbial killing, broth dilution	–	–	MBC	400 µg/mL
